Measured values: ChEMBL document CHEMBL3108700, “Designing anti-inflammatory drugs from parasitic worms: a synthetic small molecule analogue of the Acanthocheilonema viteae product ES-62 prevents development of collagen-induced arthritis” (J Med Chem, 2013)
The source made the active and inactive calls. Unless noted, no cut-off for these calls is given here.

Key:
Mus musculus [1] = test: Antiinflammatory activity in DBA/1 mouse collagen-induced arthritis model assessed as reduction of high disease scores at 50 ug/kg, sc administered 2 days prior to collagen challenge continued till day 21 post collagen challenge; assay type: functional, organism-based
Method in brief: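 Collagen-induced arthritis mice were dosed subcutaneously (1 μg/dose) or given PBS on days −2, 0 and 21. Arthritis was scored clinically and hind paw width measured. Incidence was the % of mice with severity score ≥2 (cumulative) or ≥4 (high score). Results are mean ± SEM. Scores n = 13 per group, pooled from two experiments; paw width n = 7, from a single experiment.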

Mus musculus [2] = test: Antiinflammatory activity in DBA/1 mouse collagen-induced arthritis model assessed as reduction in number of gammadelta+ T cells at 50 ug/kg, sc administered 2 days prior to collagen challenge continued till day 21 post collagen challenge; assay type: functional, organism-based; settings: T-cell
Method in brief: (§1)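 Dosing was 1 μg/dose or PBS given subcutaneously on days −2, 0 and 21 of CIA. Total, CD4+, CD8+ and γδ T cell numbers in draining lymph nodes were counted by flow cytometry for each mouse. Naive mice not exposed to collagen served as a further control (naive n = 7; PBS and treated n = 13).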

[3] = biological target: T1, Toll-like receptor 4 (Mus musculus) (UniProt Q9QUK6); test: Inhibition of TLR4 in ovalbumin pulsed C57BL/6 mouse BMDC co-cultured with OT-2 CD4+ T cells assessed as reduction of LPS-induced IL-17 production at 5 ug/mL after 3 days by ELISA; assay type: cell-based; settings: T-cell
T1 sequence (whole entry): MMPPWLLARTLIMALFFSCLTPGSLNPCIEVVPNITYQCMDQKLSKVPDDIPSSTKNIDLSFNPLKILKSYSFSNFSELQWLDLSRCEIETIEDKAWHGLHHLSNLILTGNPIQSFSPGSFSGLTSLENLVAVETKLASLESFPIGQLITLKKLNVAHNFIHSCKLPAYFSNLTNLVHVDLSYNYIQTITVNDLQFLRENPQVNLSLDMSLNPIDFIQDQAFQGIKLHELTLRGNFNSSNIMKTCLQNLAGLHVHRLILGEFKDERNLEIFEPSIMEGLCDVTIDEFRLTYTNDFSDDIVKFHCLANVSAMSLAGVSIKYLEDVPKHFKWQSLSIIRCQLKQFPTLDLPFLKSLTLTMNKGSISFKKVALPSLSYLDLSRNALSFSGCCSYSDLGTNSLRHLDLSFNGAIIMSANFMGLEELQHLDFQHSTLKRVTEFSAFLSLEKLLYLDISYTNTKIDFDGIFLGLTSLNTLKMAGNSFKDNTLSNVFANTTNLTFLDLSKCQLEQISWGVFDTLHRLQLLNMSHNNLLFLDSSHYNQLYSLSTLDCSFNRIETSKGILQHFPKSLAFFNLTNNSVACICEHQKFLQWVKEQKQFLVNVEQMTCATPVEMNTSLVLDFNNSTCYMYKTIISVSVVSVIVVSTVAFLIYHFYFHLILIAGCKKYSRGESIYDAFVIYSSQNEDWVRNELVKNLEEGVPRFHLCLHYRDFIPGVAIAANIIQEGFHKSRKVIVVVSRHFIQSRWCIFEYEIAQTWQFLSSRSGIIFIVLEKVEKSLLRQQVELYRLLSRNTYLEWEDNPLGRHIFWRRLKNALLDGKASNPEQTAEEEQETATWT
Method in brief: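 C57BL/6 bone marrow DCs ± compound (5 μg/mL) were treated ± LPS, pulsed with OVA peptide, and cocultured 3 days with naive OT-II CD4+ T cells. IL-17A was measured by ELISA. Responses were normalized to the LPS response at 10, 100 and 300 nM OVA. Values are mean ± SEM, pooled from four experiments.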

[4] = Cytotoxicity against BLP-stimulated BALB/c mouse BMDM assessed as loss of cell viability at 5 ug/mL preincubated for 18 hrs followed by BLP challenge measured after 24 hrs by 7-AAD staining-based flow cytometric analysis
Method in brief: (§2)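 BALB/c bone marrow macrophages (2 × 10^5/well) were rested 24 h in complete RPMI, then given 5 μg/mL compound for 18 h. Cells were stained with 7-AAD for 10 min on ice and the dead fraction read by flow cytometry. One experiment is representative of two.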

[5] = biological target: T1, Toll-like receptor 4 (Mus musculus); test: Inhibition of TLR4 in C57BL/6 mouse BMDC assessed as reduction of LPS-induced TNF-alpha production at 5 ug/mL preincubated for 2 hrs prior to LPS challenge measured after 24 hrs by ELISA
Method in brief: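 C57BL/6 bone marrow DCs were generated in complete RPMI with 10 ng/mL GM-CSF. They were preincubated ± compound at 5 μg/mL for 2 h, then stimulated with LPS for 24 h. TNF-α, IL-6 and IL-23 in conditioned medium were measured by ELISA. Values are means of triplicates ± SEM pooled from 4 experiments.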

TLR2/TLR6 (Mus musculus) = TLR2/TLR6 (Mus musculus) (UniProt Q9QUN7+Q9EPW9); test: Inhibition of TLR2/6 in BALB/c mouse BMDM assessed as downregulation of BLP-stimulated IL-6 level at 5 ug/ml preincubated for 18 hrs followed by BLP challenge measured after 24 hrs by ELISA relative to control; assay type: protein-complex assay
Method in brief: (§3)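 BALB/c male bone marrow macrophages were differentiated 7 days with L929 supernatant (≥99% CD11b+/F4/80+). Cells were plated at 2 × 10^5/well in triplicate, rested overnight, and given compounds at 5 μg/mL for 18 h. They were then stimulated with 100 ng/mL S. minnesota LPS, 10 ng/mL Pam3CSK4 (BLP) or 0.01 μM CpG for 24 h. Supernatant IL-12p40 and IL-6 were measured by ELISA (sensitivity 16 pg/mL).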

[6] = biological target: T1, Toll-like receptor 4 (Mus musculus); test: Inhibition of TLR4-mediated NFkappaB p65 activation in LPS-stimulated BALB/c mouse BMDM at 5 ug/ml preincubated for 18 hrs followed by LPS challenge measured after 1 hr by TransAM ELISA
Method in brief: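 Bone marrow macrophages (4 × 10^6/well) had their medium changed after 24 h, were pretreated with compounds at 5 μg/mL for 18 h, then stimulated for 1 h with 100 ng/mL LPS, 10 ng/mL BLP or 1 μM CpG. Activated NFκB p65 in nuclear extracts was measured by TransAM ELISA in duplicate.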

[7] = Cytotoxicity against LPS-stimulated BALB/c mouse BMDM assessed as loss of cell viability at 5 ug/mL preincubated for 18 hrs followed by LPS challenge measured after 24 hrs by 7-AAD staining-based flow cytometric analysis; method in brief: as §2
BMDC = test: Antiinflammatory activity in mouse BMDC assessed as downregulation of TLR4 expression; assay type: functional
[8] = biological target: T1, Toll-like receptor 4 (Mus musculus); test: Inhibition of TLR4 in BALB/c mouse BMDM assessed as downregulation of LPS-stimulated IL-6 level at 5 ug/ml preincubated for 18 hrs followed by LPS challenge measured after 24 hrs by ELISA relative to control; method in brief: as §3
Mus musculus [9] = test: Antiinflammatory activity in DBA/1 mouse collagen-induced arthritis model assessed as reduction in total number of DLN cells at 50 ug/kg, sc administered 2 days prior to collagen challenge continued till day 21 post collagen challenge; assay type: functional, organism-based; method in brief: as §1

inhibition [3]: Active
inhibition [5]: Active
inhibition (TLR2/TLR6 (Mus musculus)): inactive
inhibition [6]: Active
inhibition [8]: Active
SMILES: CN(C)CCS(=O)(=O)Cc1ccc(Br)cc1
Activity (Mus musculus [1]): Active
Activity (Mus musculus [2]): Active
Activity [4]: Non-toxic
Activity [7]: Non-toxic
Activity (BMDC): inactive
Activity (Mus musculus [9]): Active
